SENP1 inh: human SENP1 catalytic domain inhibitors, primary screen, biochemical, FRET, uHTS | Sentrin-specific protease 1 (Homo sapiens), Q9P0U3 | recombinant SENP1 catalytic domain, CyPet-SUMO1-YPet FRET cleavage | inhibition, % at 10 µM | hit rate 0.21% among 360,000;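 active = inhibition at least 30% at 10 µM, raw YFP signal under a set limit, fluorescence ratio 0.5 to 1.5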;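 note: 0% = enzyme with DMSO and 100% = no enzyme wells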
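Test system: hSENP1 catalytic domain, recombinant; Amount: 20 pM final SENP1 enzyme; Medium: Tris pH 8 buffer plus EDTA, NaCl, BME, BSA, NP40, catalase; Schedule: 50 min enzyme reaction, room temperature, light-protected; Technique: FRET fluorescence in CFP and YFP emission channels; Controls: no-enzyme wells low, DMSO-plus-enzyme wells high control.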
Rpn11 block: Rpn11 (PSMD14) deubiquitinase inhibitors, primary screen, biochemical, fluorescence polarization, uHTS | 26S proteasome non-ATPase regulatory subunit 14 (Homo sapiens), O00487 | inhibition, % at 20 µM | human 26S proteasome, Ub4-pepOG fluorescence polarization; 20S core pre-blocked with epoxomicin | hit rate 0.59% among 360,000 | AID 588493, 2011;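 active = inhibition at 20 µM, scaled to each plate's controls, above about 33%, limit read from the data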
Target sequence (O00487 whole entry, looked up): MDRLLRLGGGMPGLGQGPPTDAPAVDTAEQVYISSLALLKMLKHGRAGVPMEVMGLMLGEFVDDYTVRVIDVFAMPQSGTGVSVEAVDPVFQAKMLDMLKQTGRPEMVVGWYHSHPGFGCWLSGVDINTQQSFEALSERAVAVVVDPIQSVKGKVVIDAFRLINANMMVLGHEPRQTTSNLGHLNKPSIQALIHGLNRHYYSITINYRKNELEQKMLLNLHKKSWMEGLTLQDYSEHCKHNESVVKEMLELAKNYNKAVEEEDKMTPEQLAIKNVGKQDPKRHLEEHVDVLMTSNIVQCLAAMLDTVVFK
HNF4A DNA FP: change in binding of human HNF4A to DNA, primary screen, biochemical, fluorescence polarization, FITC-DNA; activity change, % at 10 µM; hit rate 0.3% among 360,000; 1 h; in the data active = activity change above about 30%, passing the limit was not always enough
TPT1 inh: Candida albicans TPT1 enzyme inhibitors, primary screen, biochemical, fluorescence polarization | AID 1962, 2009 | tRNA 2'-phosphotransferase TPT1 (Candida albicans SC5314) | recombinant caTPT1, FP RNA substrate dephosphorylation | inhibition, % at 5 µM | hit rate 0.81% among 300,000;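 active = inhibition above the mean of all tested compounds plus 3 SD, set per screening campaign, cut at about 24% in these data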;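 note: plate controls were DMSO alone for no effect and ferristatin control at 100 nM for full effect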
CSN deneddyl inh: inhibitors of CSN-mediated cullin deneddylation, primary screen, biochemical, fluorescence polarization, uHTS; Purified CSN, SCF-Nedd8-OG deneddylation; inhibition, % at 12.5 µM; hit rate 0.38% among 360,000; AID 651999, 2013;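 active = pattern-corrected inhibition above about 35%, with an unprinted fluorescence ratio check between 0.5 and 1.5, limit read from the data, passing the limit was not always enough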;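 note: 0% = enzyme with substrate and 100% = substrate without enzyme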
Target sequence (Q92905 whole entry, looked up, one chain of several): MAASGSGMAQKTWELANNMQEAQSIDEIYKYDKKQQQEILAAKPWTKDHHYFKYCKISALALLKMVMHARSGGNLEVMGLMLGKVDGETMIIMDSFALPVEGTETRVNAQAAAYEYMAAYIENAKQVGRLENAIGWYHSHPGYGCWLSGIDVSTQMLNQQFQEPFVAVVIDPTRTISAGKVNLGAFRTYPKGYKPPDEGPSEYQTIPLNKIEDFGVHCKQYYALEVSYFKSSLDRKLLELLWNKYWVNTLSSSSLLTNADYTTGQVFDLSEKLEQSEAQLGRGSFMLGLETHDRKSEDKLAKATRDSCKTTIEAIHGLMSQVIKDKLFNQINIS
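assay system = purified human Csn5 enzyme expressed in HEK293T cells | amount = 0.24 nM enzyme | buffer or medium = Tris/NaCl/DTT buffer, pH 7.5 | reagent = 10 nM SCFSkp2-Nedd8OG | compound = one concentration, 12.5 µM, 0.25% DMSO | times = 90 min reaction at room temperature | signal = FP | read-out basis = % inhibition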
The depositor's hits bear a star; x = no result given. Hits are enriched below; roughly 1.6% of the tested compounds scored in any of these assays.

SMILES | SENP1 inh | Rpn11 block | HNF4A DNA FP | TPT1 inh | CSN deneddyl inh
CC(C)CN(C(=O)CN1CCc2ccccc21)c1c(N)n(CC(C)C)c(=O)[nH]c1=O | -36 | x | 32* | 4 | 16
C[C@@H]1CN([C@@H](C)CO)C(=O)CCCn2nncc2CO[C@H]1CN(C)C(=O)Nc1ccccc1F | 0 | -1 | -1 | x | 8
CCOc1ccc(-n2c(SCC(=O)N3CCc4ccccc43)nnc2-c2c[nH]c3ccccc23)cc1 | 0 | 5 | 38* | 0 | 141*
C[C@H]1C=C(C(=O)O)O[C@@H](OCc2ccc(CO)cc2)C1 | 1 | -7 | -2 | -3 | -4
Cc1c(CCOC(=O)CC23CC4CC(CC(C4)C2)C3)sc[n+]1CC(=O)c1ccccc1 | 1 | 7 | -3 | 1 | -2
O=C(NC1CCSC1)c1cccc(Cl)c1 (centres undefined) | 1 | 2 | -1 | 0 | -4
CCN=C1SC(C(=O)Nc2ccc(Cl)c(Cl)c2)CC(=O)N1CC (centres undefined) | 0 | 1 | -1 | 3 | 79*
CCC1(C)Cc2ccccc2C(=S)N1 (centres undefined) | 0 | -6 | 0 | 3 | 7
O=c1[nH]c(Cc2ccccc2)nc2scc(-c3ccccc3)c12 | -1 | 1 | 1 | -1 | -1
CCS(=O)(=O)C1=NN2C(=N)/C(=C\c3ccc(OC(=O)c4ccco4)c(Br)c3)C(=O)N=C2S1 | x | x | x | 21 | x
Cc1nc2nc(SCC(=O)NCCCN3CCCCCC3)nn2c(C)c1Cc1ccccc1 | -12 | -4 | 68* | -2 | 88*
C(=N\NC1=Nc2cccc3cccc1c23)/c1ccccn1 | -5 | x | 54* | x | 14
CC1(C)CC(c2nc(-c3ccccc3)cs2)CCS1 (centres undefined) | 1 | 0 | 17 | 3 | 97*
CCOC(=O)Nc1ccc2c(CN3CCC(C(=O)OC)CC3)cc(=O)oc2c1 | -13 | -5 | 2 | -1 | -2
O=C(CC1C(=O)NCCN1C(=O)Nc1ccccc1)Nc1cccc(Cl)c1 (centres undefined) | 3 | 0 | 2 | 0 | 2
Cc1cccc(C(=O)N[C@@H]2c3ccccc3C[C@@H]2O)n1 | 3 | 6 | 5 | 2 | 1
Nc1ccccc1Nc1ccccc1 | 49* | 15 | 12 | 8 | 6
Cc1ccc2nc(-c3ccccn3)c(Nc3ccccc3C)n2c1 | 2 | 6 | 39* | -3 | -2
COc1ccc(NS(=O)(=O)c2ccc(N/N=C/c3ccc(N4CCOCC4)cc3)c([N+](=O)[O-])c2)cc1 | 3 | 5 | -5 | 8 | -2
CC1CC1c1ccc(/C=C(\C#N)C(=O)Nc2cccc(Cl)c2Cl)o1 (centres undefined) | -28 | 3 | 1 | 2 | -3
O=C1c2ccccc2C(=O)c2c(Nc3ccc(CCO)cc3)ccc(O)c21 | 3 | -8 | -1 | -4 | 4
COc1cccc(C2C([N+](=O)[O-])=C(N)Oc3cc(C)oc(=O)c32)c1 (centres undefined) | -3 | 1 | 1 | -2 | -1
O=C(CSc1nc2c([nH]c3ccccc32)c(=O)n1-c1cccc(Cl)c1)N1CCOCC1 | 3 | 22 | -7 | -3 | 80*
Cc1nc(NC(=O)c2ccccc2)sc1-c1csc(NCc2ccco2)n1 | 5 | 45* | 10 | 9 | 19
CCCC(=O)Nc1cc(S(=O)(=O)N(CC)CC)ccc1Cl | -1 | -5 | 3 | -1 | -6
SMILES | SENP1 inh | Rpn11 block | HNF4A DNA FP | TPT1 inh | CSN deneddyl inh
Cc1csc(NC(=O)c2cc(-c3ccco3)nc3ccccc23)n1 | 16 | -25 | -38 | 7 | 46*
CN(C)CCN(C)C1CN(Cc2ccc([N+](=O)[O-])cc2)S(=O)(=O)C1 (centres undefined) | 4 | -4 | -4 | x | 7
COc1ccc(OCCOc2ccc(/C=C3\C(=N)N4N=C(C)SC4=NC3=O)cc2)cc1 | -2 | 32 | -10 | x | 46*
CCOC(=O)C1CCN(c2ncnc3c2cnn3C)CC1 | 0 | 8 | 101* | 4 | -2
O=[N+]([O-])c1ccc(C=CC=Cc2ccccc2)cc1 | -34 | x | 26 | x | 36*
O=C(Cc1nc2ccccc2[nH]c1=O)c1ccccc1 | -35 | -76 | 38* | x | -3
O=C(COc1ccc([N+](=O)[O-])cc1Cl)NCCN1C(=O)CSC1=O | 3 | 0 | 5 | x | 0
CS(=O)(=O)Nc1ccc(C2=NN(S(C)(=O)=O)C(c3ccc4c(c3)OCO4)C2)cc1 (centres undefined) | -36 | 22 | 79* | 4 | 11
Cc1ccc(/C(=N/Nc2ncnc3ccccc23)C(=O)O)cc1 | 0 | 8 | 0 | -2 | -3
COc1ccccc1CN(C)C(=O)CN1CCN(C(=O)c2cccs2)CC1 | -2 | 0 | 3 | x | 1
O=C(NCCC1=CCCCC1)C1CCC(CNc2c(N3CCCC3)c(=O)c2=O)CC1 (centres undefined) | 0 | 4 | 29* | 2 | 4
O=[N+]([O-])c1cc(-c2ccccc2)cc([N+](=O)[O-])c1O | 7 | 0 | 4 | x | -5
Clc1ccccc1Cn1c(/C=C/c2ccco2)nc2ccccc21 | -24 | x | 18 | 16 | 36*
Cc1c2cc(O)c(=O)cc-2oc2cc(O)c(O)cc12 | -14 | -211 | -84 | -25 | -75
CN(C)/C=C(/C(=O)c1ccc(Cl)c(Cl)c1)S(C)(=O)=O | 2 | 1 | 3 | -4 | 2
N/C(=N\c1nc2c(c(=O)[nH]1)CCC2)Nc1cccc(Cl)c1 | 3 | -7 | 0 | -3 | -6
Brc1ccc2c(c1)C(c1ccc(N3CCOCC3)cc1)=NNC(c1cccs1)=N2 | 49 | x | 37* | 1 | 14
CCCCOCCCNC(=O)C[C@@H]1C[C@@]2(C(=O)OC)CCCCC=C2N(Cc2cccc3ccccc23)C1=O | 1 | x | -4 | x | -5
CCOC(=O)c1c(NC(=O)COC(=O)Cn2c(C)nc3ccccc32)sc2c1CCCC2 | 0 | 16 | 0 | -4 | 43*
S=C1Cc2ccccc2N1 | -2 | 21 | 1 | x | 39*
Cc1ccc(NC(=O)/C(C#N)=C/c2ccc(C)s2)c(C)c1 | 65 | x | 63 | -4 | 70*
Cc1cc(Br)ccc1NC(=O)CN(C)C(=O)C1=COCCO1 | 1 | 0 | -5 | x | 0
CC(C)OC(=O)/C(C#N)=C/c1ccc(-c2ccc(SC(F)F)cc2)o1 | -28 | 57* | -2 | 3 | 4
Cn1cccc1C(C#N)(CC#N)c1cccc(F)c1C#N (centres undefined) | 3 | 8 | 2 | -1 | 101*
